Measured values of several laboratories.
pIC50: −log10 of the molar value.
Observed: cell growth or viability

| SMILES | cell line | test | setting | pIC50 |
| --- | --- | --- | --- | --- |
| Cc1nc(Nc2ncc(C(=O)Nc3c(C)cccc3Cl)s2)cc(N2CCN(CCO)CC2)n1 | F180 | MTT | 48 h | 4.49 |
| CC1(C)CC[C@]2(C)CC[C@]3(C)C(=CC[C@@H]4[C@@]5(C)CC[C@H](O)C(C)(C)[C@@H]5CC[C@]43C)[C@@H]2C1 | RD | WST-1 | 48 h | 4.03 |
| COc1ccc(-c2nn(-c3ccc(S(C)(=O)=O)cc3)cc2C=N/N=c2\[nH]c(-c3ccc([N+](=O)[O-])cc3)cs2)cc1 | F180 | MTT | 48 h | 4.55 |
| COc1cc([C@@H]2c3cc4c(cc3[C@@H](O[C@@H]3O[C@@H]5CO[C@@H](C)O[C@H]5[C@H](O)[C@H]3O)[C@H]3COC(=O)[C@H]23)OCO4)cc(OC)c1O | Caco-2 | MTS | 48 h | 4.82 |
| CC(C)c1cc(C(=O)N2Cc3ccccc3C2)c(O)c2[nH]nnc12 | UMUC3 | ATP luminescence | 72 h | < 4.00 |
| CNC(=O)c1cc(Oc2ccc(NC(=O)Nc3ccc(Cl)c(C(F)(F)F)c3)cc2)ccn1 | Swiss-3T3 | SRB | – | 6.37 |
| CC(C)c1cc(C(=O)N2Cc3ccccc3C2)c(O)c2c1C(=O)C=C2 | UMUC3 | ATP luminescence | 72 h | 5.93 |
| Cc1cccc(-n2ncc(Br)c(Br)c2=O)c1 | NCI-H1650 | resazurin | 96 h | 6.13 |
| COc1ccc(/C=C/C(=O)/C=C/c2cn(-c3ccccc3)nc2-c2ccccc2)cc1O | LLC-PK1 | MTT | 72 h | 5.08 |
| COc1cc([C@@H]2c3cc4c(cc3[C@@H](O[C@@H]3O[C@@H]5CO[C@@H](C)O[C@H]5[C@H](O)[C@H]3O)[C@H]3COC(=O)[C@H]23)OCO4)cc(OC)c1O | Caco-2 | MTS | 72 h | 4.78 |
| COc1cc(Nc2nccc(-c3cnn4nc(OC)ccc34)n2)cc(C(F)(F)F)c1 | U-118-MG | ATP luminescence | – | 6.92 |
| CC(=O)OC[C@H]1O[C@@H]([S-])[C@H](OC(C)=O)[C@@H](OC(C)=O)[C@@H]1OC(C)=O.CCP(CC)CC.[Au+] | IMR-90 | resazurin | – | 5.17 |
| CC(C)Cc1ccc(-c2nn(-c3ccc(S(C)(=O)=O)cc3)cc2/C=N/N=c2\[nH]c(-c3ccc([N+](=O)[O-])cc3)cs2)cc1 | F180 | MTT | 48 h | 4.63 |
| CC(C)c1cc(C(=O)N2Cc3ccccc3C2)c(O)c2cc[nH]c12 | UMUC3 | ATP luminescence | 72 h | < 4.00 |
| Cn1nnc2c(C(N)=O)ncn2c1=O | U-118-MG | resazurin | 7 days | 3.49 |
| COc1cccc2c1C(=O)c1c(O)c3c(c(O)c1C2=O)C[C@@](O)(C(=O)CO)C[C@@H]3O[C@H]1C[C@H](N)[C@H](O)[C@H](C)O1 | Caco-2 | MTT | 48 h | 4.75 |
| COc1cc(N2CCC(N3CCN(C)CC3)CC2)ccc1Nc1ncc(Cl)c(Nc2ccccc2S(=O)(=O)C(C)C)n1 | RD | – | 72 h | 6.60 |
| O=C(Nc1ccc(Cl)cc1)c1ccc([N+](=O)[O-])o1 | NCI-H1650 | resazurin | 96 h | 6.42 |
| COc1cc(/C=C/C(=O)/C=C/c2c(C)nn(-c3cccc([N+](=O)[O-])c3)c2Cl)cc(OC)c1OC | LLC-PK1 | MTT | 72 h | 5.23 |
| Nc1ncnc2c1ncn2[C@@H]1O[C@H](CO)[C@@H](O)[C@H]1O | RD | WST-1 | 48 h | 4.18 |
| CC(=O)O[C@H]1C(=O)[C@@]2(C)[C@H]([C@H](OC(=O)c3ccccc3)[C@]3(O)C[C@H](OC(=O)[C@H](O)[C@@H](NC(=O)c4ccccc4)c4ccccc4)C(C)=C1C3(C)C)[C@]1(OC(C)=O)CO[C@@H]1C[C@@H]2O | LLC-PK1 | MTT | 72 h | 6.14 |
| CON=C1CCc2c(O)c(C(=O)N3Cc4ccccc4C3)cc(C(C)C)c21 | UMUC3 | ATP luminescence | 72 h | 4.11 |
| Cc1cc(-c2nc(C(=O)Nc3cc4oc(N5CCOCC5)nc4nc3N3CC[C@@H](O)C3)co2)ccn1 | SU-DHL-4 | – | 5 days | < 5.00 |
| CCSC(=O)c1ncn2c(=O)n(C)nnc12 | U-118-MG | resazurin | 7 days | 3.78 |

| SMILES | cell line | test | setting | pIC50 |
| --- | --- | --- | --- | --- |
| CN(C)C/C=C/C(=O)Nc1cc2c(Nc3ccc(F)c(Cl)c3)ncnc2cc1O[C@H]1CCOC1 | Caco-2 | MTT | 72 h | 5.51 |
| CCCCCC/N=C1\c2cc(C(N)=O)nc3c(N)c(Cl)c(N)c(c23)N1C | HCC44 | – | – | 5.96 |
| CC(C)c1cc(C(=O)N2Cc3ccccc3C2)c(O)c2c1C(=O)C(F)C2 (centres unmarked) | UMUC3 | ATP luminescence | 72 h | 4.16 |
| CC(C)C[C@H](NC(=O)[C@H](Cc1ccccc1)NC(=O)c1cnccn1)B(O)O | U-118-MG | ATP luminescence | – | 8.12 |
| COc1ccc(/C=C/C(=O)/C=C/c2c(C)nn(-c3cccc([N+](=O)[O-])c3)c2Cl)cc1OC | LLC-PK1 | MTT | 72 h | 4.68 |
| Cn1nnc2c(C(=O)N3CCCC3)ncn2c1=O | U-118-MG | resazurin | 7 days | 3.87 |
| O=c1cc(-c2ccc(O)c(O)c2)oc2cc(O)cc(O)c12 | RD | WST-1 | 48 h | 4.80 |
| COc1cc(/C=C/C(=O)/C=C/c2c(C)nn(-c3ccccc3)c2Cl)cc(OC)c1O | LLC-PK1 | MTT | 72 h | 4.89 |
| CS(=O)(=O)c1ccc(-n2cc(C=N/N=c3\[nH]c(-c4ccc(Br)cc4)cs3)c(-c3ccc([N+](=O)[O-])cc3)n2)cc1 | F180 | MTT | 48 h | 4.44 |
| O=Cc1ccc(CO)o1 | RD | WST-1 | 48 h | 4.22 |
| CC1Cc2c(O)c(C(=O)N3Cc4ccccc4C3)cc(C(C)C)c2C1=O (centres unmarked) | UMUC3 | ATP luminescence | 72 h | 4.15 |
| COc1cc(/C=C/C(=O)CC(=O)/C=C/c2ccc(O)c(OC)c2)ccc1O | LLC-PK1 | MTT | 72 h | < 4.60 |
| Cn1nnc2c(C(N)=O)ncn2c1=O | U-118-MG | MTT | 72 h | 3.03 |
| COc1cc2nccc(Oc3ccc(NC(=O)C4(C(=O)Nc5ccc(F)cc5)CC4)cc3)c2cc1OC | RD | – | 72 h | 5.92 |
| CS(=O)(=O)c1ccc(-n2cc(/C=N/N=c3\[nH]c(-c4ccc([N+](=O)[O-])cc4)cs3)c(-c3ccc(Br)cc3)n2)cc1 | F180 | MTT | 48 h | 4.14 |
| CC(O)(CS(=O)(=O)c1ccc(F)cc1)C(=O)Nc1ccc(C#N)c(C(F)(F)F)c1 (centres unmarked) | LAPC4 | MTT | 7 days | 5.05 |
| C[C@@H](Oc1cc(-c2cnn(C3CCNCC3)c2)cnc1N)c1c(Cl)ccc(F)c1Cl | RD | – | 72 h | 6.31 |
| CC(C)c1cc(C(=O)N2Cc3ccccc3C2)c(O)c2cn[nH]c12 | UMUC3 | ATP luminescence | 72 h | < 4.00 |
| COc1ccc(-c2nn(-c3ccc(S(C)(=O)=O)cc3)cc2/C=N/N=c2\[nH]c(-c3ccc(Br)cc3)cs2)cc1 | F180 | MTT | 48 h | 4.22 |
| CC(C)c1cc(C(=O)N2Cc3ccccc3C2)c(O)c2c1CCC2 | UMUC3 | ATP luminescence | 72 h | 4.24 |
| CCOc1cc(OCC)cc(C(=O)O[C@@H]2CN3Cc4c(cc5c(c4OC)OCO5)[C@@]24C=C[C@H](OC)C[C@@H]34)c1 | A2780 | WST-1 | – | 5.11 |
| Cc1ncn2c(=O)n(C)nnc12 | U-118-MG | resazurin | 7 days | 5.15 |
| CC(C)/N=C1\c2cc(C(N)=O)nc3c(N)c(Cl)c(N)c(c23)N1C | HCC44 | – | – | 6.30 |
